Measurements published in ChEMBL document CHEMBL2346621, “Discovery of novel tricyclic indole derived inhibitors of HCV NS5B RNA dependent RNA polymerase” (Bioorg Med Chem, 2013).

Experiments:
[1] = AUC (0 to 6 hrs) in rat at 10 mg/kg, po; assay type: ADME, organism-based; design: time < 6 hr, dose 10 mg/kg, route oral; details: plasma
Outline: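 Rapid rat assay: single oral 10 mg/kg dose in 0.4% HPMC. Plasma AUC integrated over 0–6 h after dosing (AUC0–6 h).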

[2] = Cytotoxicity against human hepatoma cells assessed as cell viability by MTS assay; assay type: cell-based
Outline: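 Cellular toxicity was measured by MTS assay, with GAPDH also used as an internal control, and expressed as CC50.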

Hepatitis C virus [3] = experiment: Antiviral activity against Hepatitis C virus infected in human hepatoma cells assessed as reduction in replicon RNA level; assay type: functional, organism-based, Hepacivirus hominis
Outline: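 Replicon-bearing hepatoma cells were used. EC50 is the concentration that reduces viral RNA levels by 50%.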

Hepatitis C virus [4] = experiment: Inhibition of HCV-1b Con-1 C-terminal His6x-tagged NS5B delta21 RNA dependent RNA polymerase expressed in Escherichia coli JM109 (DE3) assessed as [alpha-33P]CTP incorporation in RNA after 30 mins by scintillation counting analysis; design: species or system Hepatitis C virus subtype 1b; details: Con1, JM 109, 0.5 h

| SMILES | AUC(0-t) at 6 h [1] [µM·h] | CC50 [2] [nM] | EC50 (Hepatitis C virus [3]) [nM] | IC50 (Hepatitis C virus [4]) [nM] |
| --- | --- | --- | --- | --- |
| Cc1ccccc1Cn1c(C(=O)NS(C)(=O)=O)c(-c2ccc[nH]c2=O)c2c3occc3ccc21 | 1.2 | > 10000 | 50 | 10 |
| O=C(NS(=O)(=O)Cc1ccccc1)c1c(-c2ccc[nH]c2=O)c2cc(Cl)ccc2n1Cc1cc(F)ccc1F |  |  | 1000 | 10 |
| O=C(O)c1c(-c2ccc[nH]c2=O)c2c3c(ccc2n1Cc1cc(F)ccc1F)CCC3 | 104 | > 10000 | 3500 | 27 |
| O=C(O)c1c(-c2ccc[nH]c2=O)c2c3c(ccc2n1Cc1cc(F)ccc1F)OC(F)(F)O3 |  | > 10000 | 2000 | 7 |
| O=C(O)c1c(-c2ccc[nH]c2=O)c2c3scnc3ccc2n1Cc1cc(F)ccc1F | 104 | > 10000 |  | 1700 |
| O=C(O)c1c(-c2ccc[nH]c2=O)c2c3ncsc3ccc2n1Cc1cc(F)ccc1F |  | > 10000 | 700 | 9 |
| O=C(O)c1c(-c2ccc[nH]c2=O)c2c3ccoc3ccc2n1Cc1cc(F)ccc1F |  | > 10000 | 3100 | 34 |
| O=C(O)c1c(-c2ccc[nH]c2=O)c2c3occc3ccc2n1Cc1cc(F)ccc1F | 146 | > 10000 | 160 | 31 |
| O=C(O)c1c(-c2ccc[nH]c2=O)c2c3c(ccc2n1Cc1cc(F)ccc1F)CCO3 | 11 | > 10000 | 460 | 8 |
| Cc1coc2c1ccc1c2c(-c2ccc[nH]c2=O)c(C(=O)O)n1Cc1cc(F)ccc1F |  | > 10000 |  | 2900 |
| CCc1coc2c1ccc1c2c(-c2ccc[nH]c2=O)c(C(=O)O)n1Cc1cc(F)ccc1F |  | > 10000 |  | > 5000 |
| O=C(O)c1c(-c2ccc[nH]c2=O)c2c3occ(Cl)c3ccc2n1Cc1cc(F)ccc1F |  | > 10000 | 120 | 7 |
| Cc1cc2ccc3c(c(-c4ccc[nH]c4=O)c(C(=O)O)n3Cc3cc(F)ccc3F)c2o1 |  | > 10000 | 2000 | 21 |
| CS(=O)(=O)NC(=O)c1c(-c2ccc[nH]c2=O)c2c3occc3ccc2n1Cc1cc(F)ccc1F | 11 | > 10000 | 50 | 9 |
| CCS(=O)(=O)NC(=O)c1c(-c2ccc[nH]c2=O)c2c3occc3ccc2n1Cc1cc(F)ccc1F | 0.7 | > 10000 | 110 | 6 |
| CC(C)S(=O)(=O)NC(=O)c1c(-c2ccc[nH]c2=O)c2c3occc3ccc2n1Cc1cc(F)ccc1F | 1 | > 10000 | 50 | 8 |
| O=C(NS(=O)(=O)C1CC1)c1c(-c2ccc[nH]c2=O)c2c3occc3ccc2n1Cc1cc(F)ccc1F |  | > 10000 | 50 | 16 |
| CS(=O)(=O)NC(=O)c1c(-c2ccc[nH]c2=O)c2c3occc3ccc2n1Cc1ccc(F)cc1F | 2.4 | > 10000 | 80 | 31 |
| CS(=O)(=O)NC(=O)c1c(-c2ccc[nH]c2=O)c2c3occc3ccc2n1Cc1ccccc1F | 9.5 | > 10000 | 100 | 8 |
| Cc1ccc(Cn2c(C(=O)NS(C)(=O)=O)c(-c3ccc[nH]c3=O)c3c4occc4ccc32)c(C)c1 |  | > 10000 | 60 | 6 |
| CS(=O)(=O)NC(=O)c1c(-c2ccc[nH]c2=O)c2c3occc3ccc2n1Cc1cc(C(N)=O)ccc1F |  | > 10000 | 30 | 10 |
| Cc1cccc(Cn2c(C(=O)NS(C)(=O)=O)c(-c3ccc[nH]c3=O)c3c4occc4ccc32)c1F | 0.3 | > 10000 | 30 | 3 |
| CS(=O)(=O)NC(=O)c1c(-c2ccc[nH]c2=O)c2c3occc3ccc2n1Cc1ccccc1Cl |  | > 10000 | 50 | 3 |
